ChEMBL document CHEMBL2046279, “Trigoflavidols A-C, degraded diterpenoids with antimicrobial activity, from Trigonostemon flavidus” (J Nat Prod, 2012)
pIC50: −log10 of the molar value. Values after ≈ are worked out from the molar mass of the structure shown.

Experiments:
Staphylococcus aureus [1] = assay: Antimicrobial activity against Staphylococcus aureus after 18 hrs by two-fold dilution method; type: functional
HL-60 = assay: Cytotoxicity against human HL60 cells by MTT assay; type: functional, cell-based
SMMC-7721 = assay: Cytotoxicity against human SMMC7721 cells by MTT assay; type: functional, cell-based
A549 = assay: Cytotoxicity against human A549 cells by MTT assay; type: functional, cell-based
MCF7 = assay: Cytotoxicity against human MCF7 cells by MTT assay; type: functional, cell-based
SW480 = assay: Cytotoxicity against human SW480 cells by MTT assay; type: functional, cell-based
Staphylococcus aureus [2] = assay: Antimicrobial activity against 8 isolates of methicillin-resistant Staphylococcus aureus after 18 hrs by two-fold dilution method; type: functional
Staphylococcus aureus [3] = assay: Antimicrobial activity against 82 isolates of methicillin-resistant Staphylococcus aureus after 18 hrs by two-fold dilution method; type: functional
Staphylococcus aureus [4] = assay: Antimicrobial activity against Staphylococcus aureus by agar plate punch assay; type: functional
Procedure, shortened: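 Compounds dissolved in DMSO at 500 μg/mL; 50 μL placed in a 6 mm well punched in MH agar smeared with test organism suspension (1.5 × 10^9 cfu/mL). Read-out is diameter of the inhibition zone.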

Compound `COc1cc2c(cc(OC)c3cc(C)c(O)cc32)oc1=O` [TRIGOFLAVIDOL C] has an MIC (Staphylococcus aureus [1]) of over 50 µg/mL, a pIC50 (HL-60) of under 4.40 and a pIC50 (SMMC-7721) of under 4.40. For the same compound, the pIC50 (A549) was under 4.40, the pIC50 (MCF7) was under 4.40 and the pIC50 (SW480) was under 4.40.
In the case of `COC(=O)[C@@]1(O)[C@]2(Oc3cc4c(cc(OC)c5cc(C)c(O)cc54)c(C)c3O2)c2c(cc(OC)c3cc(C)c(O)cc23)[C@@]1(C)O` (relative stereo), the MIC (Staphylococcus aureus [1]) was 1.56 µg/mL (≈ 2.55 µM), the MIC (Staphylococcus aureus [2]) was 3.12 µg/mL (≈ 5.09 µM) and the MIC (Staphylococcus aureus [3]) was 6.25 µg/mL (≈ 10.2 µM). It also gave a pIC50 (HL-60) of 4.68, a pIC50 (SMMC-7721) of 4.67 and a pIC50 (A549) of 4.70. For the same compound, the pIC50 (MCF7) was 4.83, the pIC50 (SW480) was 4.80 and the “diameter of the inhibition zone (DIZ)” value (Staphylococcus aureus [4]) was over 10 mm.
Work on `COC(=O)[C@@]1(O)[C@@]2(Oc3cc4c(cc(OC)c5cc(C)c(O)cc54)c(C)c3O2)c2c(cc(OC)c3cc(C)c(O)cc23)[C@@]1(C)O` [TRIGOFLAVIDOL B] yielded an MIC (Staphylococcus aureus [1]) of 1.56 µg/mL (≈ 2.55 µM), an MIC (Staphylococcus aureus [2]) of 3.12 µg/mL (≈ 5.09 µM) and an MIC (Staphylococcus aureus [3]) of 3.12 µg/mL (≈ 5.09 µM). The pIC50 (HL-60) was under 4.40, the pIC50 (SMMC-7721) was 4.71 and the pIC50 (A549) was 4.77. For the same compound, the pIC50 (MCF7) was 4.83, the pIC50 (SW480) was 4.81 and the “diameter of the inhibition zone (DIZ)” value (Staphylococcus aureus [4]) was over 10 mm.
Work on `CN[C@H](CC(C)C)C(=O)N[C@H]1C(=O)N[C@@H](CC(N)=O)C(=O)N[C@H]2C(=O)N[C@H]3C(=O)N[C@H](C(=O)N[C@H](C(=O)O)c4cc(O)cc(O)c4-c4cc3ccc4O)[C@H](O)c3ccc(c(Cl)c3)Oc3cc2cc(c3O[C@@H]2O[C@H](CO)[C@@H](O)[C@H](O)[C@H]2O[C@H]2C[C@](C)(N)[C@H](O)[C@H](C)O2)Oc2ccc(cc2Cl)[C@H]1O.Cl` [VANCOMYCIN HYDROCHLORIDE] yielded an MIC (Staphylococcus aureus [1]) of 1.56 µg/mL, an MIC (Staphylococcus aureus [2]) of 0.78 µg/mL and an MIC (Staphylococcus aureus [3]) of 0.78 µg/mL.
`COc1cc2c(cc(OC)c3cc(C)c(O)cc32)c(C)c1O` [TRIGONOCHINENE E] was tested, and the MIC (Staphylococcus aureus [1]) was over 50 µg/mL, the pIC50 (HL-60) was 5.43 and the pIC50 (SMMC-7721) was 4.54. The pIC50 (A549) was 4.68, the pIC50 (MCF7) was 4.74 and the pIC50 (SW480) was 4.69. The “diameter of the inhibition zone (DIZ)” value (Staphylococcus aureus [4]) was over 10 mm.
Compound `Cc1cc2c(cc1O)C1=C(C3=C4C(=CC(=O)c5cc(C)c(O)cc54)C(C)(C)C3=O)C(=O)C(C)(C)C1=CC2=O` [NEOBOUTOMANNIN] has an MIC (Staphylococcus aureus [1]) of over 50 µg/mL, a pIC50 (HL-60) of under 4.40 and a pIC50 (SMMC-7721) of under 4.40. The pIC50 (A549) was under 4.40, the pIC50 (MCF7) was under 4.40 and the pIC50 (SW480) was under 4.40.
